Assay outcomes from PubChem.
This is a sample that favours compounds with a hit; in the whole collection about 2.5% have one here.
PAX8 inh HTS = lowers PAX8-driven luciferase in RMG-I cells. RMG-I TPO-luciferase reporter, SteadyGlo, 24 h. inhibition, % at 12.6 µM. 1.2% of 360,000 active. AID 652154;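 active = mean replicate inhibition at least 60% with every replicate also reaching 60%; inconclusive = only one of the two criteria is met; inactive = mean below 60% and not all replicates reaching 60%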;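 note: luciferase light reporting Pax8 driven TPO promoter activity; plate controls were median of neutral control wells for no effect and mitoxantrone controls for full effect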
FN deposition inh = fibronectin deposition inhibition. inhibition, % at 12.6 µM. 0.086% of 350,000 active. AH1F fibroblasts, Alexa488-fibronectin deposition fluorescence, overnight;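 active = mean inhibition across replicates of 30% or more, regardless of how many single replicates reach that level; inconclusive = mean under 30% yet at least half of replicates reach 30%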;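 note: positive control wells lacked labelled fibronectin entirely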
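Material: AH1F fibroblasts assembling fluorescent fibronectin matrix; amount: 10000 AH1F cells/well; medium: DMEM, 2% serum; reagent: Alexa488-fibronectin, 24 nM final in well; dosing: single compound dose, delivered by pin transfer; incubation: 1 h adhesion, overnight exposure; detection: fluorescence after three HBSS washes, excitation 485 nm, emission 525 nm; measure: fibronectin deposition inhibition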
Glyco luc inh = blocks N-linked glycosylation in D54 reporter cells; D54 ERlucT glycosylation luciferase reporter, 24 h; percent of 100 nM tunicamycin response; reporter increase, % at 12.5 µM; 0.23% of 360,000 active; AID 588692;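 active = mean luciferase reporter signal, scaled so untreated is 0 and the glycosylation-blocking control 100, at or above a set limit in every replicate; inconclusive = mean reaches the limit but not every replicate does; inactive = mean below the limit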;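 note: luciferase carries N-glycosylation sites so blocking glycosylation raises the light; 0% = median of neutral control wells and 100% = median of 100 nM tunicamycin wells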
MLL AF4-AF9 inh = blocks AF4 peptide binding to human AF9. P42568. AlphaScreen, biotin-AF4 peptide binding to FLAG-AF9. inhibition, % at 10 µM. 0.47% of 350,000 active;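 active = every replicate reaching a set inhibition limit, whatever the replicate mean, cut at about 25% in these data; inconclusive = mean inhibition reaches that limit but some replicates miss it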;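 note: 0% = plate neutral control median and 100% = total signal loss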
Target sequence (P42568 whole entry, looked up): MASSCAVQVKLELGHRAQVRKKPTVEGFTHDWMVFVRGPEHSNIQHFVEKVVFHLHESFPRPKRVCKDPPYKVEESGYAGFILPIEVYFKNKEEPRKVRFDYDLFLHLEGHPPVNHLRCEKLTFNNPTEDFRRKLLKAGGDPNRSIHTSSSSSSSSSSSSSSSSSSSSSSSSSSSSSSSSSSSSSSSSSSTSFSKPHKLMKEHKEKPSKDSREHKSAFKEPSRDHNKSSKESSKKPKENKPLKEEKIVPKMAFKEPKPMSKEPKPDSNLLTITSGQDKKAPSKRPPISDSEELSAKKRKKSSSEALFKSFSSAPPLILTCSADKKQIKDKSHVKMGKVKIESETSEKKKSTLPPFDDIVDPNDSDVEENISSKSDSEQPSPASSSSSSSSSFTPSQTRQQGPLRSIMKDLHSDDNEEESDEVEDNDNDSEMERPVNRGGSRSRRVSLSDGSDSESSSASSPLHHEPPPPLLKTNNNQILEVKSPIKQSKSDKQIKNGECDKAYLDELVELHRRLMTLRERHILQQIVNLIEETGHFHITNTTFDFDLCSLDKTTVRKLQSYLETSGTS
EWS-Fli block = blocks EWS/Fli oncoprotein-driven transcription; A673 NR0B1-luciferase reporter, viability-normalised; inhibition, % at 12.6 µM; 0.67% of 350,000 active; AID 651661;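 active = mean inhibition of at least 50% after viability correction, with every replicate also passing that limit; inconclusive = mean reaches 50% but only one of two replicates passes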;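 note: firefly luciferase signal divided by Alamar Blue viability fluorescence both relative to DMSO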
Env fusion inh = inhibitors of HIV Env-mediated cell fusion; HeLa-JRFL Env/CEM21 cell fusion, luciferase; 1.1% of 360,000 active; inhibition, % at 12.3 µM;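 active = mean replicate inhibition score of at least 50 and every replicate individually at or above 50; inconclusive = only one of the two criteria met; inactive = mean below 50 and not all replicates reaching 50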;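 note: 0% = plate neutral controls and 100% = maraviroc near 300 nM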
An asterisk follows results filed as active; i = inactive; ? = inconclusive; nt = not tested or not shown; [ ] = another dose, or the depositor's remark.

SMILES | PAX8 inh HTS | FN deposition inh | Glyco luc inh | MLL AF4-AF9 inh | EWS-Fli block | Env fusion inh
CC1C(=O)Nc2ccc(S(=O)(=O)N3CCN(c4cccc(C(F)(F)F)c4)CC3)cc2NC1=O (stereo not given) | 68* | -12 | 3 | 2 | nt | 3
CCc1ccc(-c2nnn(CCC#N)n2)cc1 | -40 | 0 | -3 | -2 | -29 | 0
C=C(C)COc1ccc(-c2nc(N)ncc2-c2ccc(OC)cc2)c(O)c1 | nt | 0 | nt | 28* | nt | nt
C[C@H]1CN([C@@H](C)CO)C(=O)Cc2cc(NC(=O)Nc3ccccc3)ccc2O[C@@H]1CN(C)C(=O)Nc1ccccc1 | 19 | nt | nt | -16 | 6 | 7[16.7 µM]
Cc1ccc2[nH]c3c(N4CCN(Cc5ccc6c(c5)OCO6)CC4)ncnc3c2c1 | 21 | 3 | nt | nt | nt | 40
O=C(c1ccccc1)N(C(=O)c1ccccc1)c1ncnc2c1C(c1ccccc1)c1c(ccc3ccccc13)O2 (stereo not given) | 72* | 10 | 7 | -1 | 20 | -30
C[C@@H]1CN([C@H](C)CO)C(=O)c2cc(-c3ccccc3F)cnc2O[C@@H]1CN(C)Cc1ccc(F)cc1 | nt | -4 | nt | -8 | -8 | 10[16.7 µM]
O=C([C@@H]1[C@@H](CO)[C@@H]2Cn3c(ccc(-c4ccncc4)c3=O)[C@H]1N2Cc1cccnc1)N1CCOCC1 | nt | nt | nt | -1 | -13 | nt
Cn1nnnc1Sc1ncnc2scc(-c3cccc(S(C)(=O)=O)c3)c12 | 106* | 7 | -16 | -2 | -17 | -303
COc1ccccc1N=c1scc(-c2ccc3c(c2)NC(=O)CO3)n1CC1CCCO1 (stereo not given) | nt | nt | -5 | nt | nt | nt
CO[C@H]1CN(C)C(=O)c2ccc(NS(C)(=O)=O)cc2OC[C@H](C)N(Cc2ccccn2)C[C@@H]1C | nt | 1 | nt | -11 | 5 | nt
O=C(C[C@H]1CC[C@H]2[C@@H](COC[C@@H](O)CN2S(=O)(=O)c2ccccc2Cl)O1)N1CCC(Cc2ccccc2)CC1 | 80* | -1 | nt | 5 | 23 | nt
CN(C)C(=O)[C@H]1[C@H](CO)[C@H]2Cn3c(ccc(C4=CCCC4)c3=O)[C@@H]1N2CC1CCOCC1 | nt | nt | nt | -14 | -5 | -5[16.7 µM]
C[C@@H]1CCCCO[C@@H](CN(C)Cc2ccc(C(F)(F)F)cc2)[C@H](C)CN([C@@H](C)CO)C(=O)c2cc(NS(=O)(=O)c3ccc(F)cc3)ccc2O1 | 105* | -7 | nt | 1 | 71* | 11[16.7 µM]
O=C1C=CC(O)(c2cc(=O)c3c(O)cc(O)cc3o2)C=C1 | 89* | 1 | -19 | -40 | 73* | -255
Oc1cccc(Nc2c3ccccc3nc3ccccc23)c1 | -25 | -3 | 62* | 0 | 26 | -27
C[C@@H]1CCCCO[C@@H](CN(C)S(=O)(=O)c2ccc(Cl)cc2)[C@H](C)CN([C@@H](C)CO)C(=O)c2cc(NC(=O)Nc3ccc4c(c3)OCO4)ccc2O1 | 34 | -12 | nt | 0 | 7 | 3[16.7 µM]
C[C@@H]1CN([C@H](C)CO)C(=O)c2cccc(NC(=O)c3ccncc3)c2O[C@H]1CN(C)Cc1ccc(Cl)c(Cl)c1 | 61* | nt | nt | -3 | -4 | 75*[16.7 µM]
Cc1ccccc1CCNC(=O)c1ccc(Cl)c(S(=O)(=O)N2CC(C)OC(C)C2)c1 (stereo not given) | 33 | -12 | -3 | 0 | 31 | 59*
O=C(C[C@@H]1C[C@H]2c3cc(NS(=O)(=O)c4ccc(F)cc4)ccc3O[C@H]2[C@H](CO)O1)NCc1ccccc1 | 48 | -15 | nt | 1 | -2 | -23[16.7 µM]
O=C(Nc1cccc(F)c1)N1CCCCN2[C@H](C1)[C@H](c1ccc(C#Cc3ccccc3)cc1)[C@@H]2CO | 3 | nt | nt | nt | 7 | nt
COc1cc(C(=O)O[C@H]2CC(C)=CC[C@@]3(C)CC[C@@](O)(C(C)C)[C@H]23)ccc1O | -7 | -1 | 1 | 0 | 18 | 88*
C[C@@H]1CCCCO[C@@H](CN(C)C(=O)Nc2ccc(F)cc2)[C@@H](C)CN([C@H](C)CO)C(=O)c2cc(NS(C)(=O)=O)ccc2O1 | -8 | nt | nt | -1 | -5 | 11[16.7 µM]
CC(C)C[C@H](NC(=O)c1nc[nH]c1C(=O)NC(c1ccccc1)c1ccccc1)C(=O)OC(C)(C)C | 67* | -2 | -2 | 2 | 23 | 14
CC=Cc1ccc2n(c1=O)C[C@@H]1[C@@H](CO)[C@H](C(=O)N3CCc4ccccc4C3)N(C)[C@H]21 (mixture of isomers) | nt | nt | nt | -9 | -4 | nt
SMILES | PAX8 inh HTS | FN deposition inh | Glyco luc inh | MLL AF4-AF9 inh | EWS-Fli block | Env fusion inh
CCN(CC)CCOc1ccc2c(c1)C(=NO)c1cc(OCCN(CC)CC)ccc1-2 | nt | 14 | -12 | nt | nt | i
CS(=O)(=O)Nc1ccc2c(c1)[C@H]1C[C@H](CC(=O)N3CCc4ccccc4C3)O[C@H](CO)[C@H]1O2 | 26 | nt | nt | -1 | -1 | 63*[16.7 µM]
C[C@H]1CN([C@@H](C)CO)C(=O)Cc2cc(NC(=O)Nc3ccc4c(c3)OCO4)ccc2O[C@H]1CN(C)S(=O)(=O)c1ccc(Cl)cc1 | nt | -24 | nt | 8 | 58* | -385[16.7 µM]
C[C@@H]1CN([C@@H](C)CO)C(=O)c2cccc(NC(=O)C3CCOCC3)c2O[C@@H]1CN(C)S(=O)(=O)c1cn(C)cn1 | nt | -15 | nt | -4 | 0 | nt
C[C@@H]1CN([C@H](C)CO)C(=O)c2cc(NC(=O)Nc3ccc(F)cc3)ccc2O[C@@H](C)CCCCO[C@H]1CN(C)C(=O)Nc1ccc(C(F)(F)F)cc1 | 87* | 4 | nt | 1 | -1 | 39[16.7 µM]
O=C1C=CC(=O)c2c(O)c(N3CCN(CCO)CC3)c(Cl)c(O)c21 | -10 | 10 | -19 | 14 | 38 | -158
CC(C)CC#Cc1ccc2c(c1)O[C@@H](CN(C)Cc1ccccc1)[C@@H](C)CN([C@H](C)CO)S2(=O)=O | nt | 0 | nt | nt | -4 | -3[16.7 µM]
O=C(C1CC1)N1C[C@H]2[C@@H](c3ccccc31)[C@H](CO)N2C(=O)c1ccccn1 | -12 | nt | nt | -11 | 9 | nt
COC(=O)CSc1ccc2nnc(-c3ccc(F)cc3)n2n1 | nt | nt | 1 | 4 | -1 | nt
CN(C(=O)c1cccc(NC(=O)Cc2cccc(NC(=O)C3CCCN(C(=O)C4CCC4)C3)c2)c1)C1CCC1 (stereo not given) | -25 | 10 | -1 | -4 | -3 | 85*
Cc1noc(C)c1NC(=O)Nc1ccc2c(c1)C(=O)N([C@@H](C)CO)C[C@H](C)[C@H](CN(C)S(=O)(=O)c1ccc(F)cc1)OCCCC[C@H](C)O2 | -2 | nt | nt | 1 | 2 | 55*[16.7 µM]
C[C@@H]1CN([C@@H](C)CO)C(=O)c2cc(NC(=O)Nc3ccc(F)cc3)ccc2O[C@@H]1CN(C)Cc1ccc(C(F)(F)F)cc1 | 70* | nt | nt | -2 | 11 | nt
COC(=O)C1(C(=O)OC)C[C@H](/C=C/c2ccccc2)N(Cc2ccccc2OC)[C@@H]1c1ccc(F)cc1 | 7 | 12 | nt | 0 | -2 | 27
COc1ccc(N/N=C/c2c(C(=O)O)ccc3ccccc23)cc1 | 62* | 14 | -11 | -16 | -20 | 9
